# Laboratory results published in ChEMBL document CHEMBL1770123, “SPF32629A and SPF32629B: enantioselective synthesis, determination of absolute configuration, cytotoxicity and antibacterial evaluation” (Eur J Med Chem, 2011).
# Activity calls are given as the source filed them. The rule behind the calls is not given here.
# Key:
# Bacillus subtilis [1] = assay: Antimicrobial activity against Bacillus subtilis after 24 hrs by microdilution method; type: functional
# How it was run: (§1)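 Growth was judged by turbidity, and the MIC was taken as the minimum concentration giving the lowest growth. Amikacin served as reference.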
# A549 [2] = assay: Cytotoxicity against human A549 cells assessed as cell death at 10 ug after 48 hrs by MTT assay; type: functional
# How it was run: (§2)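 A549 cells were grown in DMEM with 2 mmol L-glutamine, 10% FBS, penicillin (50 IU/mL) and streptomycin, at 37 °C and 5% CO2. 1×10^4 cells/well were plated and treated 24 h later with compound diluted in medium for 48 h. Controls were DMSO-matched and untreated wells. MTT 0.4 mg/mL in PBS was added for 4 h in the dark, then DMSO for 4 h. A540 was read and reported as % live cells relative to untreated.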
# Staphylococcus aureus [3] = assay: Antimicrobial activity against methicillin-resistant Staphylococcus aureus strain 4 TB5G at 500 ug/disc after 24 hrs by disc diffusion method; type: functional
# How it was run: (§3)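 Disc diffusion on 2.4% Mueller-Hinton agar inoculated with the strain. Paper discs 6 mm across were loaded with test compound and placed on the agar. Plates were incubated at 37 °C for 24 h. Read-out was the diameter of the inhibition zone in mm.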
# Klebsiella pneumoniae [4] = assay: Antimicrobial activity against Klebsiella pneumoniae at 1000 ug/disc after 24 hrs by disc diffusion method; type: functional; details: read-out: DIZ
# A549 [5] = assay: Cytotoxicity against human A549 cells assessed as cell death at 5 ug after 48 hrs by MTT assay; type: functional; how it was run: as §2
# Staphylococcus aureus [6] = assay: Antimicrobial activity against Staphylococcus aureus after 24 hrs by microdilution method; type: functional; how it was run: as §1
# Staphylococcus aureus [7] = assay: Antimicrobial activity against methicillin-resistant Staphylococcus aureus strain 2 TB4G at 1000 ug/disc after 24 hrs by disc diffusion method; type: functional; details: read-out: DIZ; how it was run: as §3
# A549 [8] = assay: Cytotoxicity against human A549 cells assessed as cell death at 2 ug after 48 hrs by MTT assay; type: functional; how it was run: as §2
# Staphylococcus aureus [9] = assay: Antimicrobial activity against methicillin-resistant Staphylococcus aureus strain 1 TB3G after 24 hrs by microdilution method; type: functional
# How it was run: (§4)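 Growth was judged by turbidity. The MIC was taken as the lowest concentration giving the lowest growth.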
# Listeria monocytogenes [10] = assay: Antimicrobial activity against Listeria monocytogenes at 500 ug/disc after 24 hrs by disc diffusion method; type: functional
# Klebsiella pneumoniae [11] = assay: Antimicrobial activity against Klebsiella pneumoniae after 24 hrs by microdilution method; type: functional; how it was run: as §1
# Bacillus subtilis [12] = assay: Antimicrobial activity against Bacillus subtilis at 500 ug/disc after 24 hrs by disc diffusion method; type: functional; details: read-out: DIZ
# [13] = system: Staphylococcus epidermidis; assay: Antimicrobial activity against Staphylococcus epidermidis after 24 hrs by microdilution method; type: functional; how it was run: as §1
# Salmonella typhimurium [14] = assay: Antimicrobial activity against Salmonella Typhimurium at 1000 ug/disc after 24 hrs by disc diffusion method; type: functional, Salmonella enterica subsp. enterica serovar Typhimurium
# Staphylococcus aureus [15] = assay: Antimicrobial activity against methicillin-resistant Staphylococcus aureus strain 1 TB3G at 500 ug/disc after 24 hrs by disc diffusion method; type: functional; how it was run: as §3
# Staphylococcus aureus [16] = assay: Antimicrobial activity against Staphylococcus aureus at 500 ug/disc after 24 hrs by disc diffusion method; type: functional; how it was run: as §3
# Staphylococcus aureus [17] = assay: Antimicrobial activity against methicillin-resistant Staphylococcus aureus strain 1 TB3G at 1000 ug/disc after 24 hrs by disc diffusion method; type: functional; how it was run: as §3
# Escherichia coli [18] = assay: Antimicrobial activity against Escherichia coli at 500 ug/disc after 24 hrs by disc diffusion method; type: functional; details: read-out: DIZ
# Salmonella typhimurium [19] = assay: Antimicrobial activity against Salmonella Typhimurium at 500 ug/disc after 24 hrs by disc diffusion method; type: functional, Salmonella enterica subsp. enterica serovar Typhimurium
# [20] = system: Staphylococcus epidermidis; assay: Antimicrobial activity against Staphylococcus epidermidis at 1000 ug/disc after 24 hrs by disc diffusion method; type: functional
# Staphylococcus aureus [21] = assay: Antimicrobial activity against Staphylococcus aureus at 1000 ug/disc after 24 hrs by disc diffusion method; type: functional
# Staphylococcus aureus [22] = assay: Antimicrobial activity against methicillin-resistant Staphylococcus aureus strain 4 TB5G after 24 hrs by microdilution method; type: functional; how it was run: as §4
# A549 [23] = assay: Cytotoxicity against human A549 cells assessed as cell death at 1 ug after 48 hrs by MTT assay; type: functional; how it was run: as §2
# Klebsiella pneumoniae [24] = assay: Antimicrobial activity against Klebsiella pneumoniae at 500 ug/disc after 24 hrs by disc diffusion method; type: functional; details: read-out: DIZ
# Listeria monocytogenes [25] = assay: Antimicrobial activity against Listeria monocytogenes after 24 hrs by microdilution method; type: functional; how it was run: as §1
# [26] = system: Staphylococcus epidermidis; assay: Antimicrobial activity against Staphylococcus epidermidis at 500 ug/disc after 24 hrs by disc diffusion method; type: functional
# Escherichia coli [27] = assay: Antimicrobial activity against Escherichia coli at 1000 ug/disc after 24 hrs by disc diffusion method; type: functional; details: read-out: DIZ
# A549 [28] = assay: Cytotoxicity against human A549 cells assessed as cell death at 25 ug after 48 hrs by MTT assay; type: functional; how it was run: as §2
# Bacillus subtilis [29] = assay: Antimicrobial activity against Bacillus subtilis at 1000 ug/disc after 24 hrs by disc diffusion method; type: functional; details: read-out: DIZ
# Staphylococcus aureus [30] = assay: Antimicrobial activity against methicillin-resistant Staphylococcus aureus strain 2 TB4G at 500 ug/disc after 24 hrs by disc diffusion method; type: functional; details: read-out: DIZ; how it was run: as §3
# Staphylococcus aureus [31] = assay: Antimicrobial activity against methicillin-resistant Staphylococcus aureus strain 2 TB4G after 24 hrs by microdilution method; type: functional; how it was run: as §4
# Staphylococcus aureus [32] = assay: Antimicrobial activity against methicillin-resistant Staphylococcus aureus strain 4 TB5G at 1000 ug/disc after 24 hrs by disc diffusion method; type: functional; how it was run: as §3
# Listeria monocytogenes [33] = assay: Antimicrobial activity against Listeria monocytogenes at 1000 ug/disc after 24 hrs by disc diffusion method; type: functional
# Escherichia coli [34] = assay: Antimicrobial activity against Escherichia coli after 24 hrs by microdilution method; type: functional; how it was run: as §1
# A549 [35] = assay: Cytotoxicity against human A549 cells after 48 hrs by MTT assay; type: functional, cell-based; details: A549, 48 h
# How it was run: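 A549 cells were kept in DMEM with 2 mM L-glutamine, 10% FBS, penicillin 50 IU/mL and streptomycin at 37 °C under 5% CO2. 1×10^4 cells per well were treated 24 h after seeding with compounds diluted in medium for 48 h. MTT (0.4 mg/mL in PBS) was added for 4 h in the dark, formazan was dissolved in DMSO for 4 h and absorbance read at 540 nm. Viability was expressed as % of untreated cells, and IC50 was derived.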
# Salmonella typhimurium [36] = assay: Antimicrobial activity against Salmonella Typhimurium after 24 hrs by microdilution method; type: functional, Salmonella enterica subsp. enterica serovar Typhimurium; details: Salmonella enterica; how it was run: as §1
# [37] = Salmonella enterica, read-out: DIZ
# [38] = Salmonella enterica subsp. enterica serovar Typhimurium
smiles,measurement,setting,value
CC(C)CC(=O)O[C@@H](c1ccccc1)c1cc(O)c(C(=O)O)c(=O)[nH]1,MIC,Bacillus subtilis [1],50 µg/mL
same,Activity,A549 [2],77.23%
same,zone of inhibition at 500 µg/disc,Staphylococcus aureus [3]; read-out: DIZ,6 mm
same,zone of inhibition at 1000 µg/disc,Klebsiella pneumoniae [4],20 mm
same,Activity,A549 [5],47.69%
same,MIC,Staphylococcus aureus [6],> 100 µg/mL
same,zone of inhibition at 1000 µg/disc,Staphylococcus aureus [7],12 mm
same,Activity,A549 [8],25.23%
same,MIC,Staphylococcus aureus [9],> 100 µg/mL
same,zone of inhibition at 500 µg/disc,Listeria monocytogenes [10]; read-out: DIZ,10 mm
same,MIC,Klebsiella pneumoniae [11],100 µg/mL
same,zone of inhibition at 500 µg/disc,Bacillus subtilis [12],5 mm
same,MIC,[13],100 µg/mL
same,zone of inhibition at 1000 µg/disc,Salmonella typhimurium [14]; [37],19 mm
same,zone of inhibition at 500 µg/disc,Staphylococcus aureus [15]; read-out: DIZ,5 mm
same,zone of inhibition at 500 µg/disc,Staphylococcus aureus [16]; read-out: DIZ,7 mm
same,zone of inhibition at 1000 µg/disc,Staphylococcus aureus [17]; read-out: DIZ,10 mm
same,zone of inhibition at 500 µg/disc,Escherichia coli [18],9 mm
same,zone of inhibition at 500 µg/disc,Salmonella typhimurium [19]; [37],11 mm
same,zone of inhibition at 1000 µg/disc,[20]; read-out: DIZ,18 mm
same,zone of inhibition at 1000 µg/disc,Staphylococcus aureus [21]; read-out: DIZ,16 mm
same,MIC,Staphylococcus aureus [22],> 100 µg/mL
same,Activity,A549 [23],9.53%
same,zone of inhibition at 500 µg/disc,Klebsiella pneumoniae [24],13 mm
same,MIC,Listeria monocytogenes [25],> 100 µg/mL
same,zone of inhibition at 500 µg/disc,[26]; read-out: DIZ,11 mm
same,zone of inhibition at 1000 µg/disc,Escherichia coli [27],18 mm
same,Activity,A549 [28],82.46%
same,zone of inhibition at 1000 µg/disc,Bacillus subtilis [29],12 mm
same,zone of inhibition at 500 µg/disc,Staphylococcus aureus [30],7 mm
same,MIC,Staphylococcus aureus [31],> 100 µg/mL
same,zone of inhibition at 1000 µg/disc,Staphylococcus aureus [32]; read-out: DIZ,10 mm
same,zone of inhibition at 1000 µg/disc,Listeria monocytogenes [33]; read-out: DIZ,18 mm
same,MIC,Escherichia coli [34],25 µg/mL
same,IC50,A549 [35],9 µM
same,MIC,Salmonella typhimurium [36],> 100 µg/mL
COc1cc([C@@H]2c3cc4c(cc3[C@@H](O[C@@H]3O[C@@H]5CO[C@@H](C)O[C@H]5[C@H](O)[C@H]3O)[C@H]3COC(=O)[C@H]23)OCO4)cc(OC)c1O [ETOPOSIDE],Activity,A549 [2],55.33%
same,Activity,A549 [5],25.91%
same,Activity,A549 [8],9.12%
same,Activity,A549 [23],5.54%
same,Activity,A549 [28],69.48%
same,IC50,A549 [35],11 µM
CC(C)CC(=O)O[C@@H](c1ccccc1)c1cc(O)cc(=O)[nH]1,Activity,A549 [2],47.62%
same,diameter of the inhibition zone (DIZ),Staphylococcus aureus [3],inactive
same,zone of inhibition at 1000 µg/disc,Klebsiella pneumoniae [4],25 mm
same,Activity,A549 [5],38.96%
same,zone of inhibition at 1000 µg/disc,Staphylococcus aureus [7],26 mm
same,Activity,A549 [8],27.71%
same,diameter of the inhibition zone (DIZ),Listeria monocytogenes [10],inactive
same,zone of inhibition at 500 µg/disc,Bacillus subtilis [12],13 mm
same,diameter of the inhibition zone (DIZ),Salmonella typhimurium [14]; [38],inactive
same,diameter of the inhibition zone (DIZ),Staphylococcus aureus [15],inactive
same,diameter of the inhibition zone (DIZ),Staphylococcus aureus [16],inactive
same,diameter of the inhibition zone (DIZ),Staphylococcus aureus [17],inactive
same,zone of inhibition at 500 µg/disc,Escherichia coli [18],16 mm
same,diameter of the inhibition zone (DIZ),Salmonella typhimurium [19]; [38],inactive
same,diameter of the inhibition zone (DIZ),[20],inactive
same,diameter of the inhibition zone (DIZ),Staphylococcus aureus [21],inactive
same,Activity,A549 [23],9.96%
same,zone of inhibition at 500 µg/disc,Klebsiella pneumoniae [24],15 mm
same,diameter of the inhibition zone (DIZ),[26],inactive
same,zone of inhibition at 1000 µg/disc,Escherichia coli [27],26 mm
same,Activity,A549 [28],63.2%
same,zone of inhibition at 1000 µg/disc,Bacillus subtilis [29],23 mm
same,zone of inhibition at 500 µg/disc,Staphylococcus aureus [30],14 mm
same,diameter of the inhibition zone (DIZ),Staphylococcus aureus [32],inactive
same,diameter of the inhibition zone (DIZ),Listeria monocytogenes [33],inactive
same,IC50,A549 [35],11 µM
